Holding throughout (type): ADME
One data set has as its target Cytochrome P450 2C19 (Homo sapiens, UniProt P33261). Briefly: Reversible inhibition of human CYP2C19 S-mephenytoin 4'-hydroxylase activity. The procedure, abridged:
(§1)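 Reversible IC50 with pooled HLM or recombinant CYP3A7 (with POR and b5), protein 0.010–0.10 mg/ml depending on isoform. Probe substrate at its experimentally derived KM. Metabolite formation measured by LC/MS/MS. IC50 determinations run in duplicate.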

For another data set, the target named is CYP2C19 (Homo sapiens, UniProt P33261). Briefly: Time dependent inhibition of human CYP2C19 S-mephenytoin 4'-hydroxylase activity assessed as decrease in enzyme activity at 100 uM preincubated for 30 mins by IC25-shift assay. The conditions noted are these: probe S-mephenytoin (4'-hydroxylation). The procedure, abridged:
(§2)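 IC25-shift assay. Pooled HLMs or recombinant CYP3A4/3A5/3A7 were preincubated 30 min at 37°C with CYP3cide, with or without NADPH (1.3 mM) (N=2). Mixture diluted 10-fold into probe substrate (~KM) at 37°C. Metabolites analysed by LC/MS/MS. Readout: % decrease in activity vs control.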

Data set [1] has as its system CYP3A5*3/*3. Briefly: Time dependent inhibition of CYP3A5*3/*3 in human liver microsomes assessed as midazolam 1'-hydroxylase activity at 0.56 uM after 10 mins by dilution method. As to conditions: human liver microsomes (CYP3A5*3/*3 genotype), probe midazolam (1'-hydroxylation); call rule not given here. The procedure, abridged: (§3)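 Genotyped individual HLMs (0.1 mg/ml) preincubated at 37°C with CYP3cide (0–1.3 μM; 10 min in the two-donor study, 5 min in the 30-donor study), with or without 1.3 mM NADPH (N=3). Mixture diluted 20-fold into 23 μM midazolam for 6 min. 1'-OH-midazolam measured. Readout: % of vehicle/no-NADPH control activity.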

Data set [2] in a line: Inhibition of CYP3A5*3/*3 in 5 mg/ml of human liver microsomes assessed as midazolam 1'-hydroxylase activity at <2.5 uM after 10 mins.
The next data set addresses CYP2B6 (Homo sapiens, UniProt P20813). Briefly: Time dependent inhibition of human CYP2B6 bupropion hydroxylase activity assessed as decrease in enzyme activity at 100 uM preincubated for 30 mins by IC25-shift assay. The conditions noted are these: probe bupropion (hydroxylation). In a few lines:
as §2

Data set [3] deals with CYP3A5*3/*3. Briefly: Inhibition of CYP3A5*3/*3 in human liver microsomes assessed as midazolam 1'-hydroxylase activity at 0.56 uM after 10 mins. The conditions noted are these: liver microsomes (CYP3A5*3/*3 genotype), probe midazolam (1'-hydroxylation). In a few lines:
as §3

Data set [4] has as its target T1, Cytochrome P450 3A4 (Homo sapiens, UniProt P08684). Briefly: Reversible inhibition of midazolam 1'-hydroxylase activity of human recombinant CYP3A4 harboring human P450 oxidoreductase and b5. The procedure, abridged:
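IC50 was measured with baculovirus-expressed CYP3A4 plus POR and cytochrome b5 (P450:reductase:b5 1:5:7), with substrate at its experimentally derived KM, in duplicate. Enzyme was 0.010 mg/ml for midazolam 1'-hydroxylation and 0.020 mg/ml for testosterone 6β-hydroxylation.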

Data set [5] addresses T2, CYP3A4 (Homo sapiens, UniProt P08684). Briefly: Time dependent inhibition of midazolam 1'-hydroxylase activity of human recombinant CYP3A4 harboring human P450 oxidoreductase and b5 assessed as decrease in enzyme activity at 0.050 uM preincubated for 30 mins by IC25-shift assay. The conditions noted are these: recombinant CYP3A4 with human P450 oxidoreductase and b5, probe midazolam (1'-hydroxylation). The procedure, abridged: as §2

For data set [6], the target named is T1, Cytochrome P450 3A4. Briefly: Inhibition of testosterone 6beta-hydroxylase activity of human recombinant CYP3A4 in presence of human P450 oxidoreductase and b5 assessed as decrease in enzyme activity preincubated for 30 mins by LC-MS/MS analysis.
The target of data set [7] is T2, CYP3A4. Briefly: Time dependent inhibition of testosterone 6beta-hydroxylase activity of human recombinant CYP3A4 in presence of human P450 oxidoreductase and b5 assessed as decrease in enzyme activity at 0.050 uM preincubated for 30 mins by IC25-shift assay. The conditions noted are these: recombinant CYP3A4 with human P450 oxidoreductase and b5, probe testosterone (6beta-hydroxylation). The procedure, abridged:
as §2

For another data set, the target named is Cytochrome P450 2C9 (Homo sapiens, UniProt P11712). Briefly: Reversible inhibition of human CYP2C9 diclofenac 4'-hydroxylase activity. The procedure, abridged: as §1
Data set [8] has as its target T3, Cytochrome P450 3A5 (Homo sapiens, UniProt P20815). Briefly: Inhibition of midazolam 1'-hydroxylase activity of human recombinant CYP3A5 harboring human P450 oxidoreductase and b5 assessed as decrease in enzyme activity preincubated for 30 mins by LC-MS/MS analysis. The procedure, abridged:
(§4)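 rCYP3A5 with POR and b5 (0.010 mg/ml for midazolam, 0.020 mg/ml for testosterone) preincubated 30 min at 37°C with 2 µM inhibitor, ±NADPH (1.3 mM), N=2. Mixture then diluted 10-fold into probe substrate at ~KM at 37°C. Activity expressed as percent of control remaining, reported as decrease in activity.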

A further data set concerns the target Cytochrome P450 2D6 (Homo sapiens, UniProt P10635). Briefly: Reversible inhibition of human CYP2D6 dextromethorphan O-demethylase activity.
The next data set has as its target CYP2C9 (Homo sapiens, UniProt P11712). Briefly: Time dependent inhibition of human CYP2C9 diclofenac 4'-hydroxylase activity assessed as decrease in enzyme activity at 100 uM preincubated for 30 mins by IC25-shift assay. As to conditions: probe diclofenac (4'-hydroxylation). The procedure, abridged: as §2
For data set [9], the target named is T1, Cytochrome P450 3A4. Briefly: Drug metabolism assessed as human recombinant CYP3A4 in presence of human P450 oxidoreductase and b5-mediated (4-(1-methyl-4-((S)-3-(piperidin-1-yl)pyrrolidin-1-yl)-1H-pyrazolo[3,4-d]pyrimidin-3-yl)-5-p-tolyl-1H-pyrazol-1-yl)methanol formation at 10 uM by HPLC-MS analysis in presence of NADPH. As to conditions: recombinant enzyme. In a few lines: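 Recombinant CYP3A4 or CYP3A5 (50 pmol/ml final) added, without preincubation, to 10 µM CYP3cide with NADPH (final 1 mM) in 100 mM phosphate pH 7.4. Trapping incubations also held 200 µM KCN or 5 mM GSH (final). Incubated 1 h at 37°C, quenched with acetonitrile, dried, reconstituted. Metabolites analysed by LC/Orbitrap ESI-MS.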

The target of another data set is Cytochrome P450 1A2 (Homo sapiens, UniProt P05177). Briefly: Reversible inhibition of human CYP1A2 phenacetin O-deethylase activity. In a few lines: as §1
In data set [10] the target is T2, CYP3A4. Briefly: Irreversible inhibition of human recombinant CYP3A4 harboring human P450 oxidoreductase and b5 assessed as residual midazolam 1'-hydroxylase activity in presence of NADPH relative to control. The conditions noted are these: recombinant CYP3A4 with human P450 oxidoreductase and b5, probe midazolam (1'-hydroxylation).
Data set [11] concerns the target T3, Cytochrome P450 3A5. Briefly: Inhibition of testosterone 6beta-hydroxylase activity of human recombinant CYP3A5 in presence of human P450 oxidoreductase and b5 assessed as decrease in enzyme activity preincubated for 30 mins by LC-MS/MS analysis. The procedure, abridged: as §4
Data set [12] has as its target T4, CYP3A (Homo sapiens, UniProt P08684+P20815+P24462+Q9HB55). Briefly: Time dependent inhibition of human CYP3A testosterone 6beta-hydroxylase activity assessed as decrease in enzyme activity at 5 uM preincubated for 30 mins by IC25-shift assay. The conditions noted are these: probe testosterone (6beta-hydroxylation). In a few lines:
as §2

Data set [13] addresses T4, CYP3A. Briefly: Reversible inhibition of human CYP3A felodipine oxidase activity. As to conditions: probe felodipine (oxidation). The procedure, abridged:
as §1

Data set [14] addresses T4, CYP3A. Briefly: Reversible inhibition of human CYP3A testosterone 6beta-hydroxylase activity. The conditions noted are these: probe testosterone (6beta-hydroxylation). The procedure, abridged: as §1
Data set [15] deals with T4, CYP3A. Briefly: Reversible inhibition of human CYP3A midazolam 1'-hydroxylase activity. The conditions noted are these: probe midazolam (1'-hydroxylation). In a few lines: as §1

The structures appear in SMILES notation.

T2 sequence (P08684 whole entry): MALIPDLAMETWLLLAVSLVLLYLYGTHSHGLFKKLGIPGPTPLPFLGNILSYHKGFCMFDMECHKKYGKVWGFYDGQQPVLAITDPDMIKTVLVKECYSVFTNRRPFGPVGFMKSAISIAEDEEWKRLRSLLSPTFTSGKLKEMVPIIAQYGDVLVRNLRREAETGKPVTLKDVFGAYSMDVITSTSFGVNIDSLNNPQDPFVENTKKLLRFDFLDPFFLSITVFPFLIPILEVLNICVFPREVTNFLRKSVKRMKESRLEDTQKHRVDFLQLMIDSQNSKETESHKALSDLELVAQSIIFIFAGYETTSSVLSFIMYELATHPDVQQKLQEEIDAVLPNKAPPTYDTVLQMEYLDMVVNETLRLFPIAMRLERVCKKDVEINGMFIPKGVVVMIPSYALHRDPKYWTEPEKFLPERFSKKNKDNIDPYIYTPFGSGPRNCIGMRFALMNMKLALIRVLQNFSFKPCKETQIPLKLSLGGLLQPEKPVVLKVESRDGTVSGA
T1 sequence (P08684 whole entry): as above
T3 sequence (P20815 whole entry): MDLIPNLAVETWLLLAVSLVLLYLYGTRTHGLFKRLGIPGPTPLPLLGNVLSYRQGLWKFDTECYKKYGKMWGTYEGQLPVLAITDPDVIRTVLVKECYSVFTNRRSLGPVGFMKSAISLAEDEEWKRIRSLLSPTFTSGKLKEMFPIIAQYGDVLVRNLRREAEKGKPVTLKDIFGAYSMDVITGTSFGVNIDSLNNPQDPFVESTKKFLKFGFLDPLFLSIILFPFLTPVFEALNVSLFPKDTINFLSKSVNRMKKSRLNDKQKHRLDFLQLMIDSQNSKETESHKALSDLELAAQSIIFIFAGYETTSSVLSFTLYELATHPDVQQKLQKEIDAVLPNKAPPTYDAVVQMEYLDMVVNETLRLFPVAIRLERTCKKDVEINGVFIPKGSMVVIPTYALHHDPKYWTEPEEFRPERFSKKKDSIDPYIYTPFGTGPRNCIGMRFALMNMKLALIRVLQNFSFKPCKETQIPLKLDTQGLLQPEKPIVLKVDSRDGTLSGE
Chain of Cytochrome P450 2C9 (P11712 whole entry): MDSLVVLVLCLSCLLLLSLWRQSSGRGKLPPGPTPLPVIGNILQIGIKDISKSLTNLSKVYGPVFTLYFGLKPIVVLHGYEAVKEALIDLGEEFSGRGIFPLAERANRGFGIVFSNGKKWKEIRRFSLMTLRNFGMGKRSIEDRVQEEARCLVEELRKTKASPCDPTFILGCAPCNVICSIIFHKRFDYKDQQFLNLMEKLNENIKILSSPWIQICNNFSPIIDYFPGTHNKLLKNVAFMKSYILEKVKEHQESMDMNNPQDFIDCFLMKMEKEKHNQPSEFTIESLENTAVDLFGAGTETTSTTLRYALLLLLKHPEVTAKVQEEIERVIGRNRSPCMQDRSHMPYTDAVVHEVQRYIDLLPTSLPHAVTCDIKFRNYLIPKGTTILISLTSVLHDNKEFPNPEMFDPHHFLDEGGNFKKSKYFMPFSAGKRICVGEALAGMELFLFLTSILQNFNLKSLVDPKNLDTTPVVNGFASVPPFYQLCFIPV
Chain of CYP2C9 (P11712 whole entry): as above
Chain of CYP2C19 (P33261 whole entry): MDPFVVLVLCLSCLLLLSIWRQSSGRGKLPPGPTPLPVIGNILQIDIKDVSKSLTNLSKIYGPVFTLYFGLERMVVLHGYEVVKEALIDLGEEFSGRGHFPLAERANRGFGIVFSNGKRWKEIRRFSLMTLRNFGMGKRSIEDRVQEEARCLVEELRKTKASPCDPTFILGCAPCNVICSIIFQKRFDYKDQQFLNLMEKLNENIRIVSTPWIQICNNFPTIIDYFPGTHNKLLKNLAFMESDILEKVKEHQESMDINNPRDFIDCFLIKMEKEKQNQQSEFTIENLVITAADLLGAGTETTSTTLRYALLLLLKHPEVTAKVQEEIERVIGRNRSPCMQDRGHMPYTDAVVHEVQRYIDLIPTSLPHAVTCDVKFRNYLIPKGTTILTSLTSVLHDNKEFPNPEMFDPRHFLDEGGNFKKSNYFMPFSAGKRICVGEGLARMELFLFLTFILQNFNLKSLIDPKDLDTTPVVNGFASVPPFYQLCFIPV
Chain of Cytochrome P450 2C19 (P33261 whole entry, canonical isoform): as the sequence (P33261 whole entry) above
Chain of CYP2B6 (P20813 whole entry): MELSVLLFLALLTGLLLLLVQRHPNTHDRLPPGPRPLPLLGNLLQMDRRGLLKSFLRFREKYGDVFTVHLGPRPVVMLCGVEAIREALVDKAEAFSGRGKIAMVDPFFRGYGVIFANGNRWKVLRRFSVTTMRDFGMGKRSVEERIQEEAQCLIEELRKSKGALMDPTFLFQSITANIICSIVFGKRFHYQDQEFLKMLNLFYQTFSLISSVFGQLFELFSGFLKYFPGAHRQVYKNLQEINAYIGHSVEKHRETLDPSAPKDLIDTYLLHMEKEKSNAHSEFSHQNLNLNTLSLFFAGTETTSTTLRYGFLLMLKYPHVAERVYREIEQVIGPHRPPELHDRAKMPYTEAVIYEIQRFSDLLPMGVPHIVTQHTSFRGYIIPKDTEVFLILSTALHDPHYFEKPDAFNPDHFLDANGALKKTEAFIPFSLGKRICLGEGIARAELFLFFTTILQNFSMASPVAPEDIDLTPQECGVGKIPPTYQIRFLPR
Chain of Cytochrome P450 2D6 (P10635 whole entry): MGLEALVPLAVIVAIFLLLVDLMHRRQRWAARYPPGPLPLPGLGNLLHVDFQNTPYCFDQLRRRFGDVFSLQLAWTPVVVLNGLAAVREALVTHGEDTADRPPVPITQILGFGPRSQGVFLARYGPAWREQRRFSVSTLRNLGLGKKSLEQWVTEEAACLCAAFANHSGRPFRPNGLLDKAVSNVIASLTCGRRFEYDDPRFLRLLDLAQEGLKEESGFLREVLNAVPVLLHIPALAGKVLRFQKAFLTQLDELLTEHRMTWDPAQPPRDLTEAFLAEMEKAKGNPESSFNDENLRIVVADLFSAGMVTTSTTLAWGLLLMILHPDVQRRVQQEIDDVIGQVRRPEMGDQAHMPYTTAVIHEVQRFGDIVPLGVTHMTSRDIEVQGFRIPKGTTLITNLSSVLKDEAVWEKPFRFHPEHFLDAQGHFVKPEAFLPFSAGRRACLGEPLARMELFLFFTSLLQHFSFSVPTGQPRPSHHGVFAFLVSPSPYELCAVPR
Chain of Cytochrome P450 1A2 (P05177 whole entry): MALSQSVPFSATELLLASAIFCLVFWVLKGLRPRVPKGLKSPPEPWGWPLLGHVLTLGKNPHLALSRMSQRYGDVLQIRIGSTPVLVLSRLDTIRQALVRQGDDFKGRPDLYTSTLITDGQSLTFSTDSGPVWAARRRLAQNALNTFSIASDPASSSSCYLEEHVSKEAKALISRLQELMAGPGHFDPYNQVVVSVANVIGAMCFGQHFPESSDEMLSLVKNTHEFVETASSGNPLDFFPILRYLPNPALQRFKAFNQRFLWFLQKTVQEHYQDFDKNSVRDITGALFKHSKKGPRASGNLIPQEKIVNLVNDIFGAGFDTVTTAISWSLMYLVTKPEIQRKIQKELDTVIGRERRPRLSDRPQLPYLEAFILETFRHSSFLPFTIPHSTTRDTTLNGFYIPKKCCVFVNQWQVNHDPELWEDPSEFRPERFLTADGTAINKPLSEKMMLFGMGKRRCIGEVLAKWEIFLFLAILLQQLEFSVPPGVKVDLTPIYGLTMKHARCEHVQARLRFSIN

With `Cc1ccc(-c2c(-c3nn(C)c4ncnc(N5CC[C@H](N6CCCCC6)C5)c34)cnn2C)cc1`, the IC50 was 77000 nM on Cytochrome P450 2C19; 30 nM at Cytochrome P450 3A4 [4]; greater than 100000 nM at Cytochrome P450 2C9; 71000 nM against Cytochrome P450 2D6; 43000 nM on Cytochrome P450 1A2; 160 nM at CYP3A [13]. The IC50 on CYP3A [14] stood at 1400 nM; against CYP3A [15], 330 nM. The inhibition at 30 min, 100 µM at CYP2C19 is 0.79%; on CYP2B6 it was 2.4%; at CYP2C9, 5.4%. Besides, the inhibition at 10 min, 0.56 µM is 0.4% in the data set on CYP3A5*3/*3 [1] and greater than 85% with CYP3A5*3/*3 [3]. Moreover, the “inhibition (INH)” value in [2] was “Not Active”. The values for the inhibition at 30 min, 0.05 µM at CYP3A4 [5] and on CYP3A4 [7] were 87% and 74%, respectively. The figures for the Ki at Cytochrome P450 3A4 [6], on Cytochrome P450 3A5 [8] and at Cytochrome P450 3A5 [11] were 170 nM, 2000 nM and 1200 nM, respectively. The Drug metabolism result at Cytochrome P450 3A4 [9] is “metabolite_detected”. Besides, the activity at CYP3A4 [10] turned out to be 16%. Also, the inhibition at 30 min, 5 µM at CYP3A [12] was determined as 53%.

(Values after ChEMBL document CHEMBL3526089, “Selective mechanism-based inactivation of CYP3A4 by CYP3cide (PF-04981517) and its utility as an in vitro tool for delineating the relative roles of CYP3A4 versus CYP3A5 in the metabolism of drugs” (Drug Metab Dispos, 2012).)
